Bioassay records (PubChem)
OX1R antag-1 – blocks the human orexin 1 receptor; O43613; OX1R-expressing cells, FRET antagonist read-out; inhibition, % at 6.6 µM; 330,000 compounds, 1.8% hits; in the data active means inhibition mostly above about 38%, no sharp cut-off; inactive means mostly below about 40%;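 further: 0% = agonist challenge alone and 100% = reference antagonist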
Target sequence (O43613 whole entry, looked up): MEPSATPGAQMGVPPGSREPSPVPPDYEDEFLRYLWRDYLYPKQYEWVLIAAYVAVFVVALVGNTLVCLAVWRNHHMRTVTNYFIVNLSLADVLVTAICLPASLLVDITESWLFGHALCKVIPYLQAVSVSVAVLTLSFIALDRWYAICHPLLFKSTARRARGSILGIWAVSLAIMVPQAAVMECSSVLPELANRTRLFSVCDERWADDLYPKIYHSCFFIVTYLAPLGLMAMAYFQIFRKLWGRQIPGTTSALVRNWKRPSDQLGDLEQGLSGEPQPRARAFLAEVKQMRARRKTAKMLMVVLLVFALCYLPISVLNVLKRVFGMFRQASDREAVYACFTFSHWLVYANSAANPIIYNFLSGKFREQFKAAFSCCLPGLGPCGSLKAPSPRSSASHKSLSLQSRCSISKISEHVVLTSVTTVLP
CHO-K1 Ca ag – M1 agonist counterscreen hit in parental CHO-K1 cells; activation, % at 3 µM; Fluo-8 calcium fluorescence; scaled to maximal ATP response, vehicle zero; AID 602248; 360,000 compounds, 0.48% hits; in the data active means activation above about 15%;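 further: untransfected CHO-K1 host cells lacking M1 receptor as counterscreen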
CHO parental Ca – counter-screen: ATP calcium response change in parental CHO cells | parental CHO-K1, ATP-induced calcium, Fluo-8 fluorescence | inhibition, % at 5.6 µM | 330,000 compounds, 0.63% hits;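 active means inhibition above that plate's mean sample inhibition plus 3 SD, cut at about 26% in these data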;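 further: 0% = ATP-challenged DMSO wells and 100% = DMSO wells without ATP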
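Test system: parental CHO cells; detection: calcium-sensitive Fluo-8 fluorescence; evaluation: percent inhibition of calcium signal; also added: ATP as calcium-mobilizing challenge; repeats: one well per compound; control set: ATP-challenged DMSO wells low, unchallenged DMSO wells high; compound: single nominal dose of 5.6 µM per compound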
CHO-K1 Ca antag – M1 antagonist counterscreen hit in parental CHO-K1 cells | ATP-induced calcium, Fluo-8 fluorescence | 360,000 compounds, 0.6% hits | AID 602250 | inhibition, % at 3 µM;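 active means inhibition above a per-plate cutoff, the plate's mean sample inhibition plus 3 SD, cut at about 24% in these data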;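 further: 0% = DMSO plus EC80 ATP and 100% = DMSO alone without ATP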
OX1R antag-2 – antagonists of human orexin 1 receptor; O43613; CHO/OX1R cells, Fluo-8 calcium fluorescence, orexin A; inhibition, % at 5 µM; 330,000 compounds, 0.43% hits; AID 434989;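 active means inhibition above its plate's threshold, mean inhibition of all tested compounds on the plate plus 3 SD, cut at about 37% in these data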;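 further: 0% = orexin A challenge wells and 100% = SB-334867-A antagonist wells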
CHO-K1 Ca PAM – M1 PAM counterscreen hit in parental CHO-K1 cells; activation, % at 3 µM; 360,000 compounds, 0.02% hits; ATP EC20, Fluo-8 calcium fluorescence; 0% at ATP EC20, 100% at ATP max; AID 602247;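 active means activation above the run cutoff, the mean activation of all test compounds plus 3 SD, cut at about 40% in these data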;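 further: peak over basal fluorescence ratio in a 140 s read after ATP addition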
OX1R Fluo8 conf – confirmation of human orexin 1 receptor antagonists. CHO/OX1R cells, orexin A calcium Fluo-8 fluorescence. 1,100 compounds, 38% hits. shares compounds with OX1R antag-2. AID 492963. inhibition, % at 5 µM; in the data active means inhibition above about 29%;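 further: 0% = agonist challenge alone and 100% = reference antagonist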
CHO Ca triplic – counter-screen: parental CHO calcium response change, triplicate | 1,100 compounds, 9.3% hits | AID 492965 | parental CHO-K1, ATP-induced calcium, Fluo-8 fluorescence | shares compounds with OX1R antag-2 | inhibition, % at 5.6 µM;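 active means inhibition above a per-plate limit, the mean inhibition of that plate's test compounds plus 3 SD, cut at about 25% in these data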;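 further: 0% = ATP challenge with DMSO and 100% = DMSO without ATP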
OX1R HTRF conf – confirmation of human orexin 1 receptor antagonists, HTRF format. shares compounds with OX1R antag-1. OX1R-expressing cells, HTRF antagonist assay. inhibition, % at 6.6 µM. 1,800 compounds, 49% hits. AID 492964; in the data active means inhibition above about 55%;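 further: CHO cells expressing OX1R stimulated with orexin A at about EC80; 0% = agonist challenge alone and 100% = reference antagonist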
CHO-K1 HTRF cnt – counter-screen: parental CHO-K1 HTRF response. 1,800 compounds, 48% hits. AID 493232. shares compounds with OX1R antag-1. inhibition, % at 6.6 µM. parental CHO-K1 cells, HTRF counterscreen; in the data active means inhibition above about 17%;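 further: 0% = agonist challenge with vehicle and 100% = vehicle alone without agonist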
Active calls of the source: *; . = no result shown. Hits are enriched below; roughly 2.9% of the tested compounds scored in any of these assays.

SMILES	OX1R antag-1	CHO-K1 Ca ag	CHO parental Ca	CHO-K1 Ca antag	OX1R antag-2	CHO-K1 Ca PAM	OX1R Fluo8 conf	CHO Ca triplic	OX1R HTRF conf	CHO-K1 HTRF cnt
CC(C)N(CCc1ccncc1)C(=S)Nc1ccc(F)c(Cl)c1	1	9	9	3	31	5	7	-2	.	.
O=C1c2ccccc2NC(c2c(Cl)cccc2Cl)N1Cc1ccccc1 (stereo not drawn)	82*	0	12	-10	27	10	10	-2	46	0
COc1cc(/C=N/NC(=O)c2cc(-c3cccc(Br)c3)nc3ccccc23)cc(OC)c1O	67*	1	-14	-4	37	5	29*	-10	78*	3
Cc1ccc(NC2CCCN(C(=O)c3cn(C)c4ccccc34)C2)cc1C (stereo not drawn)	80*	0	-14	9	27	-15	23	-12	90*	2
CC1=CC2=NC(=O)/C(=C\c3cc(C)n(-c4cccc(Cl)c4)c3C)C(=N)N2O1	11	0	-10	12	-7	-11	.	.	.	.
CCNc1nc2c(c(=O)[nH]c(=O)n2C)n1CCCc1ccccc1	5	2	-4	-16	26	13	3	3	.	.
COc1ccc2sc(-c3ccc(S(C)(=O)=O)cc3)c(C#CCO)c2c1	59*	0	10	6	65*	-24	21	1	60*	13
CCCC1C2C(=O)N(c3ccc(OC)cc3)C(=O)C2ON1c1ccccc1 (stereo not drawn)	11	0	-9	1	-26	-3	.	.	.	.
N#Cc1ccccc1NC(=O)CSC1=Nc2ccccc2C2CC=NN12 (stereo not drawn)	85*	2	-3	-9	40	-4	22	-9	48	0
O=C(CSc1nnc2ccccn12)NNC(=O)c1ccccc1	10	-1	-12	-12	-10	5	.	.	.	.
CCc1cccc(NC(=O)C2CCCN2S(=O)(=O)c2cccc3cccnc23)c1 (stereo not drawn)	89*	0	-30	4	87*	-7	50*	-9	85*	5
O=C(CSc1cn(CCNC(=O)c2ccc3ccccc3c2)c2ccccc12)NCc1ccco1	29	2	13	11	22	-5	2	-11	.	.
CN(c1ccccc1)S(=O)(=O)c1cccc(NC(=O)Cc2n[nH]c(=O)c3ccccc23)c1	5	7	-8	-10	36	4	5	-6	.	.
CCN(c1ccccc1)S(=O)(=O)c1ccc(Cl)c(NC(=O)COC(=O)C2CC2C)c1 (stereo not drawn)	17	3	10	-3	27	17	-5	-8	.	.
O=C(CNC(=O)N1CC(=O)Nc2ccccc21)Nc1nccs1	2	2	-6	-14	-4	16	.	.	.	.
Cn1nc(-c2ccccc2)cc1NC(=O)c1ccc(Cl)cc1	36	0	-11	-8	-21	13	.	.	.	.
Cc1cc(N/N=C/c2ccccc2O)nc(-c2ccccc2O)n1	90*	2	25	1	54*	18	9	1	22	5
Cc1ccc(/C=N/NC(=O)c2nnn(-c3nonc3N)c2CN(C)c2ccccc2)s1	79*	0	-14	4	49	-22	26	-2	86*	3
Cc1cccc(C(=O)OC2CCOC2=O)c1O (stereo not drawn)	4	6	-7	-8	-8	14	.	.	.	.
CCOC(=O)c1ccc2[nH]c3c(c2c1)CCCC3	78*	0	-11	7	31	0	5	-3	52	0
CCOC(=O)N1CCN(C(=O)CSc2ccc(-c3ccccc3)nn2)CC1	92*	0	-10	-10	26	-1	27	3	82*	-2
CCOC(=O)C1=C(COC(=O)c2ccc3ccccc3c2O)NC(=O)NC1C (stereo not drawn)	104*	0	-18	-1	101*	-5	100*	-28	91*	-22
CCn1c(=O)c(C(=O)Nc2ccccc2)c(O)c2ccccc21	10	-1	5	20	-6	-16	.	.	.	.
Cc1ncc(CO)c2c1Oc1nc(-c3ccccc3F)nc(SCC(=O)N(C)c3ccccc3)c1C2	31	5	-4	7	31	-9	17	-16	.	.
Cc1cccc(C2c3[nH]c4ccccc4c3CCN2C(=O)Cc2nc(-c3ccccc3)n[nH]2)n1 (stereo not drawn)	10	2	10	-2	41	19	18	-20	.	.
SMILES	OX1R antag-1	CHO-K1 Ca ag	CHO parental Ca	CHO-K1 Ca antag	OX1R antag-2	CHO-K1 Ca PAM	OX1R Fluo8 conf	CHO Ca triplic	OX1R HTRF conf	CHO-K1 HTRF cnt
CCn1c2ccccc2c2cc(N=C3SC(CC(=O)Nc4ccccc4OC)C(=O)N3CCOC)ccc21 (stereo not drawn)	77*	1	-4	-8	58*	11	52*	-13	83*	2
CC(C)(CNC(=O)c1ccc([N+](=O)[O-])c(Cl)c1)CNC(=O)c1ccc([N+](=O)[O-])c(Cl)c1	85*	7	19	-1	41*	13	13	9	53	18*
CCOc1ccccc1NC(=O)CN1C(=O)NC(Cc2c[nH]c3ccccc23)C1=O (stereo not drawn)	36*	2	-25	-16	42*	6	10	-9	34	-5
Fc1cccc(-c2cc3nc(-c4ccccc4)cc(N4CCC5(CC4)OCCO5)n3n2)c1	72*	0	-18	-4	46*	2	52*	-20	40	-11
O=C1Nc2ccc(S(=O)(=O)NCCC3=CCCCC3)c3cccc1c23	61	9	19	1	34	17	-2	1	.	.
CCc1n[nH]c(=S)n1/N=C/c1c(O)ccc2ccccc12	14	0	-8	-1	0	7	.	.	.	.
O=C(CN(CC1CCCO1)C(=O)c1nsc(Cl)c1Cl)NC1CCCC1 (stereo not drawn)	25	0	-7	1	-28	23	.	.	.	.
CCCOc1ccc(C(=O)NNC(=O)CCNC(=O)c2ccccc2Cl)cc1OC	10	1	-3	-1	-18	9	.	.	.	.
Cc1ccc(S(=O)(=O)N2[C@@H](c3cccc(Cl)c3)C(C(=O)O)=CC[C@H]2c2ccc(C(C)C)cc2)cc1	70*	2	10	-14	36	8	24	0	77*	7
O=c1oc(Nc2cccc(F)c2)nc2ccccc12	22	0	4	-8	-5	16	.	.	.	.
C/C(=N\NC(=O)c1nnn(-c2nonc2N)c1CN(C)c1ccccc1)c1cccs1	53*	1	-17	-7	40	1	24	-10	79*	0
CN1CCS/C1=C/C=C1\SC(=S)N(CC(=O)O)C1=O	104*	26*	20	1	26	13	13	19	64*	103*
